{"data": "Published values from different studies", "target": "Serine/threonine-protein kinase Chk2 (CHEK2, Homo sapiens, UniProt O96017)", "note": "Protocols differ between the studies behind these lines."}
{"Compound": "N[C@H]1CCN(c2nccc(-c3cnn4ncccc34)n2)C1", "test": "binding", "conditions": "1 µM", "remaining binding [%]": 98}
{"Compound": "O=C(NCCCN1CCOCC1)c1ccc(Nc2nccc(-c3cc4ccccc4s3)n2)cc1", "test": "binding, competition with immobilised ligand", "conditions": "1 µM", "remaining binding [%]": 79}
{"Compound": "O=C(NCC1CCOCC1)c1n[nH]cc1NC(=O)c1c(F)cccc1F", "test": "binding, competition with immobilised ligand", "conditions": "1 µM", "remaining binding [%]": 97}
{"Compound": "Cc1cc(-n2nc(Cc3cc(F)cc(C(F)(F)F)c3)nc2C)ccc1C(N)=O", "test": "cell-free assay, competition with immobilised ligand", "conditions": "1 µM", "remaining binding [%]": 100}
{"Compound": "C[C@@H](c1ccc(-n2cnc3c(N)ncnc32)cc1)N1CCc2nn(C)c(Cc3ccccc3)c2C1=O", "test": "binding, competition with immobilised ligand", "conditions": "0.1 µM", "remaining binding [%]": 100}
{"Compound": "C[C@H]1CCN(c2nccc(-c3cnn4ncccc34)n2)C1", "test": "binding", "conditions": "1 µM", "remaining binding [%]": 94}
{"Compound": "COc1cc(C(=O)N2CCC(N3CCN(C)CC3)CC2)ccc1Nc1ncc2c(n1)N(C)c1ccccc1C(=O)N2C", "test": "binding, competition with immobilised ligand", "conditions": "10 µM", "remaining binding [%]": 66}
{"Compound": "C[C@@]1(Cc2ccc(C#N)cc2)C(=O)N(c2cc(Cl)cc(Cl)c2)c2ncc(C(=O)NC3(c4nc(C5CCC5)no4)CC3)n21", "test": "cell-free assay, competition with immobilised ligand", "conditions": "1 µM", "remaining binding [%]": 100}
{"Compound": "CC1CCCN1c1nccc(-c2cnn3ncccc23)n1 (stereo not drawn)", "test": "binding", "conditions": "1 µM", "remaining binding [%]": 100}
{"Compound": "CC(C)(O)c1cncc(-c2nc3ccc(F)cc3n2C2CC2)c1", "test": "cell-free assay, competition with immobilised ligand", "conditions": "1 µM", "remaining binding [%]": 100}
{"Compound": "NC(=O)c1nc(Nc2ccccc2)sc1NC(=O)C1CCCCC1", "test": "cell-free assay, competition with immobilised ligand", "conditions": "10 µM", "remaining binding [%]": 2.7}
{"Compound": "O=C(c1ccc(Nc2nccc(-c3cc4ccccc4s3)n2)cc1)N1CCC(N2CCCC2)CC1", "test": "binding, competition with immobilised ligand", "conditions": "1 µM", "remaining binding [%]": 100}
{"Compound": "CN(C)c1nccc(-c2cnn3ncccc23)n1", "test": "binding", "conditions": "1 µM", "remaining binding [%]": 100}
{"Compound": "c1cncc(-c2cccc(Nc3nccc(NC4CCCCC4)n3)c2)c1", "test": "binding, competition with immobilised ligand", "conditions": "10 µM", "remaining binding [%]": 97}
{"Compound": "Cn1nc(C(=O)NCc2ccc(C(=O)O)cc2)cc1-c1ccc2[nH]ccc2c1", "test": "cell-free assay, competition with immobilised ligand", "conditions": "0.1 µM", "remaining binding [%]": 100}
{"Compound": "FC(F)(F)Oc1cccc(-c2cnc3ccc(-c4ccncc4)nn23)c1", "test": "cell-free assay, competition with immobilised ligand", "conditions": "5 µM", "remaining binding [%]": 74}
{"Compound": "CCC(=N\\O)/C(C)=C/c1ccc(F)cc1", "test": "cell-free assay, competition with immobilised ligand", "conditions": "1 µM", "remaining binding [%]": 85}
{"Compound": "COc1cnc(Nc2cccc(S(N)(=O)=O)c2)nc1N1CCN(c2ccccc2)CC1", "test": "binding, competition with immobilised ligand", "conditions": "1 µM", "remaining binding [%]": 96}
{"Compound": "Cc1cnn2ncc(-c3ccnc(N(C)C)n3)c2c1", "test": "binding", "conditions": "1 µM", "remaining binding [%]": 84}
{"Compound": "O=C(NCCCN1CCOCC1)c1ccc(Nc2ncc(Cl)c(-c3ccc(Cl)s3)n2)cc1", "test": "binding, competition with immobilised ligand", "conditions": "1 µM", "remaining binding [%]": 82}
{"Compound": "CN(C)c1ncc(F)c(-c2cnn3ncccc23)n1", "test": "binding", "conditions": "1 µM", "remaining binding [%]": 100}
{"Compound": "O=C(NCc1ncc(C(F)(F)F)cc1Cl)c1ccc2c(c1)C1(CCS(=O)(=O)CC1)[C@H](C1CC1)N2S(=O)(=O)c1ccc(F)cc1", "test": "cell-free assay, competition with immobilised ligand", "conditions": "1 µM", "remaining binding [%]": 100}
{"Compound": "CN(c1nccc(-c2cnn3ncccc23)n1)C1CC1", "test": "binding", "conditions": "1 µM", "remaining binding [%]": 100}
{"Compound": "CCS(=O)(=O)c1cc2cc(C[C@@](O)(CC(C)(C)c3ccc(F)cc3C(N)=O)C(F)(F)F)[nH]c2cn1", "test": "cell-free assay, competition with immobilised ligand", "conditions": "1 µM", "remaining binding [%]": 84}
